High-throughput results as filed in PubChem.
In the library only some 2.4% were active in any assay of this set; here they are far more common.
TDP2 inh: human TDP2 enzyme inhibitors, primary screen, biochemical, epi absorbance, recombinant enzyme | Tyrosyl-DNA phosphodiesterase 2 (Homo sapiens), O95551 | T5PNP hydrolysis, p-nitrophenol absorbance 415 nm | inhibition, % at 12.8 µM | 0.34% of 370,000 active | AID 720702, 2013;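 active means inhibition above the mean of all tested compounds plus 3 SD, set per campaign, cut at about 25% in these data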;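 further: 0% = DMSO with enzyme and 100% = buffer with substrate but no TDP2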
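System – recombinant human TDP2 · Amount – 120 nM TDP2 per well · Buffer or medium – Mg2+-containing Tris-HCl buffer, pH 7.5 · Reagent – T5PNP substrate, 5 mM · Dosing – 12.8 µM single point, 1% DMSO · Incubation – 2 h at 37 °C · Measured by – epi absorbance · Read-out basis – percent inhibition · Benchmarks – high control without enzyme, low control DMSO plus TDP2 · Repeats – singlicate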
GSTO1 inh: inhibitors of recombinant GSTO1, primary screen, counter-screen for RBBP9 inhibitor project, biochemical, fluorescence polarization; activity-based probe fluorescence polarization; 1.1% of 300,000 active; inhibition, % at 5.96 µM; Glutathione S-transferase omega-1 (Homo sapiens), P78417; AID 1974, 2009;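 active means inhibition above the campaign mean inhibition plus 3 SD, cut at about 35% in these data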;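 further: 0% = GSTO1-1 with DMSO and 100% = wells lacking GSTO1-1 enzyme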
Apaf1 inhib: inhibitors of human Apaf-1 apoptosome, primary screen, biochemical, DEVD-Rh110 fluorescence, uHTS. Apoptotic protease-activating factor 1 (Homo sapiens), O14727. reconstituted apoptosome caspase-3 activity. inhibition, % at 20 µM. 0.71% of 330,000 active. AID 489030, 2010; active means inhibition of at least 40% at 20 µM;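 further: plate controls were DMSO wells for no effect and DEVD-CHO caspase inhibitor wells for full effect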
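detection = Rh110 fluorescence intensity | test system = biochemical Apaf-1 apoptosome reconstitution | also added = cytochrome c and DEVD-Rh110 substrate | schedule = 30 min plus 50 min, RT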
SIAE inh: human SIAE inhibitors, primary screen, biochemical, fluorescence polarization, FP-Rh probe, 1536-well HTS. Sialate O-acetylesterase (Homo sapiens), Q9HAT2. SIAE FP-Rh probe binding. inhibition, % at 9.66 µM. 0.69% of 370,000 active. AID 1053197, 2014;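 active means inhibition above a cutoff: mean of compounds within the control limits plus 3 SD of those, cut at about 17% in these data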;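 further: 0% = plate median of compound wells and 100% = probe without SIAE protein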
Target sequence (Q9HAT2 whole entry, looked up): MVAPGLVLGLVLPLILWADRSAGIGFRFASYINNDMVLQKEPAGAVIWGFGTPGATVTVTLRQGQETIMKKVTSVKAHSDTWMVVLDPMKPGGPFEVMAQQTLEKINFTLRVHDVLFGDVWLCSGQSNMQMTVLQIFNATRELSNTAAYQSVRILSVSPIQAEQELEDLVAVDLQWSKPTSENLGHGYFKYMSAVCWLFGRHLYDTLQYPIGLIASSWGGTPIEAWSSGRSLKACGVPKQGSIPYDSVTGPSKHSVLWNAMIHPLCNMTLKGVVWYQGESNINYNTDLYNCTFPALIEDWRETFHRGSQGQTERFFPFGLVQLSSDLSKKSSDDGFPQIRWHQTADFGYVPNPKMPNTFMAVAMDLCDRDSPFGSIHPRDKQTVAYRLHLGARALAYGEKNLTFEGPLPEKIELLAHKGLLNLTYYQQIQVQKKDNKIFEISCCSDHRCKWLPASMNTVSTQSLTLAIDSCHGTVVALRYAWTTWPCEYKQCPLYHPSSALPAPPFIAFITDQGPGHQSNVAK
TCR CD3 inh: inhibitors of human TCR-CD3 interaction, primary screen, biochemical, fluorescence, TAMRA-labeled TCR probe. inhibition, % at 9.4 µM. 0.37% of 360,000 active. AID 651800, 2012; in the data active means inhibition above about 19%;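 further: recombinant mutant TCR 2C K166C tagged with TAMRA read by polarization; 0% = receptor in buffer alone and 100% = receptor with positive control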
PAD4 FP inh: human PAD4 inhibitors, primary screen, biochemical, fluorescence polarization, 1536-well format; 0.41% of 330,000 active; Protein-arginine deiminase type-4 (Homo sapiens), Q9UM07; inhibition, % at 6.36 µM; recombinant PAD4, RCA probe fluorescence polarization;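 active means percent inhibition above a cutoff equal to the mean of all tested compounds plus 3 SD, cut at about 15% in these data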;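 further: 0% = PAD4 with RCA probe and DMSO and 100% = probe without PAD4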
GSTO1 confirm: GSTO1 inhibitor hit confirmation, counter-screen for RBBP9 inhibitor project, biochemical, fluorescence polarization, triplicate; recombinant GSTO1, probe fluorescence polarization; shares compounds with GSTO1 inh; inhibition, % at 5.96 µM; 54% of 2,400 active;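 active means inhibition above the primary screen's cutoff, its mean inhibition plus 3 SD, cut at about 35% in these data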;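 further: loss of polarization as inhibitors block binding of rhodamine sulfonate ester activity probe; 0% = GSTO1 with DMSO and 100% = wells lacking GSTO1 enzyme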
GSTO1 recomb ABPP: inhibitors of purified human GSTO1, late-stage follow-up, biochemical, gel ABPP, SE-Rh probe, percent inhibition | AID 463110, 2010 | recombinant GSTO1, gel ABPP SE-Rh probe fluorescence | shares compounds with GSTO1 inh | 30% of 130 active | inhibition, % at 1 µM;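 active means inhibition of the enzyme GSTO1 above about 75%, limit read from the data; inactive means inhibition below that limit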
Active calls of the source: *; . = no result shown.

SMILES	TDP2 inh	GSTO1 inh	Apaf1 inhib	SIAE inh	TCR CD3 inh	PAD4 FP inh	GSTO1 confirm	others
O=C(CSc1nnc(-c2cccs2)n1-c1ccccc1)N1CCCC1	6	6	-18	1	6	2	.
S=C1NC2(CCCC2)Nc2ccccc21	-5	3	-3	2	-6	-3	.
Oc1ccc(/C=N/Nc2ccc(Cl)nn2)cc1O	4	60*	1	1	13	-1	14
CNC(=O)c1cc2c(ccc3ccccc32)o1	-7	0	3	0	4	-2	.
CCCCc1cc(=O)oc2cc(C)cc(OCC(=O)Nc3cccnc3)c12	-2	1	6	-12	5	-4	.
Cc1ccc(-c2csc3ncn(CC#N)c(=O)c23)cc1C	-13	39*	19	-10	4	-5	30
CC(=O)NS(=O)(=O)c1ccc(NC(=O)/C=C/c2ccco2)cc1	3	11	-10	-2	-1	0	.
COc1ccccc1Oc1c(C)oc2c(CN3CCN(CCO)CC3)c(O)ccc2c1=O	3	67*	9	0	0	90*	8
COc1ccc(/C=C2\SC(=O)N(CCNC(=O)C3=COCCO3)C2=O)cc1	-11	42*	2	-4	-3	-1	9
CC(Oc1cccc(Cl)c1)C(=O)Nc1ccccc1N1CCCC1 (stereo not drawn)	-1	-5	24	7	-4	-2	.
CC1=CC(=Nc2c(C)n(C)n(-c3ccccc3)c2=O)C=CC1=O	.	74*	43*	.	.	8	41*
CCN(CC)CCN1C(=O)c2oc3ccccc3c(=O)c2C1c1ccc(C)cc1 (stereo not drawn)	-1	8	-1	-3	-8	-4	.
COc1cc2c(cc1OC)C(=O)N1[C@H]3c4cc(C)ccc4OC[C@@H]3[C@H](c3ccccc3)[C@]1(C)C(=O)N2	-7	.	7	-15	3	2	.
CC1CCCCC1NC(=O)C1CCN(C(=O)c2sccc2-n2cccc2)CC1 (stereo not drawn)	9	0	13	1	1	-3	.
COc1cc2oc3cc(C#Cc4ccc(N)cc4)ccc3c(=O)c2cc1OC	-14	-15	-4	-9	-14	2	.
COc1ccc(NC2=C(c3ccc(OC)cc3)C(=O)c3ccccc32)cc1	-10	4	3	7	-5	-4	.
CSCCC(NC(=O)COc1ccccc1)C(=O)N1CCCCC1 (stereo not drawn)	-15	1	4	-11	2	-2	.
N#C/C(=C(/O)CCl)c1nc2ccccc2[nH]1	11	84*	-9	13	12	-3	94*
CC(=O)Nc1ccc(S(=O)(=O)N2CCC(NC(=O)C(Cc3ccc(C)cc3)NC(C)=O)CC2)cc1 (stereo not drawn)	9	.	4	-3	2	.	.
CCC(CC)C(=O)NCc1ccc2c(c1)cc(C)n2C	7	-2	-4	6	1	-5	.
Cc1n[nH]c(C)c1S(=O)(=O)N1CCCC(C(=O)Nc2nccs2)C1 (stereo not drawn)	1	2	2	-4	2	3	.
COc1ccc(NC(=S)NC(=O)c2ccc(Br)o2)cc1	7	45*	1	-2	-1	-5	35
Cc1cc(C)cc(-n2c(C)cc(C(=O)CSc3nnnn3C)c2C)c1	8	49*	10	4	2	-8	43*
NC(=O)N/N=C/c1coc2ccc(O)cc2c1=O	10	70*	5	10	3	2	20
CC(=O)NCCc1cnc[nH]1	10	47*	0	-4	4	1	3
SMILES	TDP2 inh	GSTO1 inh	Apaf1 inhib	SIAE inh	TCR CD3 inh	PAD4 FP inh	GSTO1 confirm	others
CC(=O)Nc1ccc(N/C=C/C(=O)c2ccco2)cc1	4	2	5	8	-4	-4	.
Clc1cccc(CN2CCN(c3nc4nonc4nc3NC3CC3)CC2)c1	-5	5	-8	3	1	-3	.
Cc1ccccc1N(Cc1cc(=O)[nH]c2ccccc12)C(=O)CCl	-10	74*	0	-2	-4	3	75*	GSTO1 recomb ABPP=21
CCOc1cc(/C=N\NC(=O)c2ccc(NC(=O)C(C)(C)C)cc2)ccc1OC(=O)c1ccc(C)cc1	-5	2	13	0	0	-6	.
O=[N+]([O-])c1ccccc1N/N=C/c1cccc(O)c1O	22	49*	-2	-15	-5	1	8
O=C(CCl)Nc1ccc(-c2ccccc2)cc1	-5	76*	-7	5	-1	5	84*
Cc1[nH]n(-c2ccccc2)c(=O)c1N=Nc1ccccc1C(=O)O	1	41*	13	3	4	1	11
Cc1ccc(S(=O)(=O)N(C(=O)c2ccncc2)c2ccc(OC(=O)c3ccncc3)c3ccccc23)c(C)c1	.	55*	18	.	.	-18	9
Cc1ccc(-n2nc3cc(C)c(N)cc3n2)cc1	2	23	30	11	0	-2	.
Cc1cccc(C(=O)NNC(=O)c2c(O)c3ccccc3n(C)c2=O)c1	-2	6	1	-5	15	1	.
CCCC(=O)NNC(=O)CCC(=O)Nc1ccccc1Cl	-9	1	-3	2	-2	1	.
COc1ccc(C2CC(c3cccs3)=NN2C(=O)CCl)cc1OC (stereo not drawn)	9	90*	15	1	-1	3	96*
COc1ccc2c(c1)C1NC(=S)NC(C)(O2)C1C(=O)Nc1ccc(Cl)cc1 (stereo not drawn)	-2	0	7	-4	-1	-1	.
O=[N+]([O-])c1cc([N+](=O)[O-])c2cc3ccccc3nc2c1	7	39*	25	2	-2	-12	10
COc1ccc(-c2csc(N(CCCN(C)C)C(=O)c3ccc(F)cc3)n2)cc1	7	-2	10	2	0	0	.
